# Source: PubChem (several laboratories)
# Shown is part of a subset that was picked to be rich in hits.
# Diaph inh CS: diaphorase inhibitors and chemical oxidizers, primary screen, counter-screen for diaphorase-coupled primary assays, biochemical, uHTS, resorufin fluorescence; diaphorase resazurin-to-resorufin fluorescence, NADH, 16 min; bacterial (C. kluyveri) enzyme, not human; 190,000 compounds, 0.69% hits; inhibition, % at 20 µM;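 active = primary screen inhibition at 20 µM above a set limit, cut at about 50% in these data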
#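 Test system: bacterial diaphorase enzyme (C. kluyveri); Quantity: 0.14 U/mL diaphorase, enzyme working solution; Times: reaction incubation of 16 min at room temperature; Measured by: fluorescence of resorufin formed from resazurin, Ex 544/Em 590 nm; Benchmarks: positive control minus NADH, DMSO neutral control.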
# Lmaj promast: Leishmania major promastigote growth inhibition, primary screen. AID 1063, 2008. 200,000 compounds, 9% hits. inhibition, % at 10 µM. Leishmania major promastigotes, resazurin fluorescence viability;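 also: promastigotes grown with compound for 44 hours at 28 °C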
# DTT redox prof: compounds producing H2O2 with reducing agent – biochemical, NIH compound library profiling, artefact control for MLSCN library redox annotation, primary screen; DTT-dependent redox cycling H2O2, phenol red/HRP absorbance; 100% = 100 µM peroxide control, 0% = buffer; activation, % at 10 µM; 200,000 compounds, 0.03% hits;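 active = activation of at least 50% relative to the plate's high and low controls in the primary single-dose screen; inactive = activation below 50%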;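 also: compound incubated with DTT at 0.8 mM final as the reducing agent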
# G6PDH CS: L. mesenteroides G6PDH inhibitors, counter-screen for G6PDH-coupled screening assays, biochemical, Leuconostoc mesenteroides enzyme; Purified L. mesenteroides G6PDH, diaphorase/resazurin coupled fluorescence, 45 min; inhibition, % at 5 µM; 200,000 compounds, 0.12% hits
# PfGluPho inh: PfG6PD enzyme inhibitors, primary screen, biochemical, fluorescence intensity, uHTS; glucose-6-phosphate dehydrogenase-6-phosphogluconolactonase (Plasmodium falciparum 3D7); PfGluPho enzyme, NADPH resazurin-diaphorase fluorescence; inhibition, % at 20 µM; 350,000 compounds, 0.78% hits;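 active = inhibition reaching at least a set limit at 20 µM in the primary screen, cut at about 59% in these data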
# Diaph act CS: compounds boosting diaphorase resazurin reduction – biochemical, uHTS, resorufin fluorescence, counter-screen for diaphorase-coupled primary assays, primary screen; Diaphorase/resazurin coupled assay, 16 min; hits give high values; 1 = vehicle wells, 0 = NADH-free wells; 190,000 compounds, 0.005% hits; activation factor at 20 µM;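 active = diaphorase activity raised at least twofold by the compound at 20 µM; inactive = activation factor below 2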
#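 Assay system: Purified diaphorase enzyme from Clostridium kluyveri | Amount: Enzyme 0.07 U/mL final | Dosing: Compound 20 µM once, DMSO 1% | Timing: 16 min reaction at room temperature | Detection: Fluorescence, excitation 544 nm and emission 590 nm | Evaluation: Higher resorufin formation from activation or reduction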
# PfGluPho conf: PfG6PD inhibitors, hit retest, confirmation, biochemical, fluorescence intensity, single concentration. shares compounds with PfGluPho inh. recombinant PfGluPho, NADPH-diaphorase-resazurin fluorescence. inhibition, % at 20 µM. AID 504753, 2011. 2,400 compounds, 34% hits;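 active = inhibition of at least 50% at 20 µM in any single replicate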
# Diaphorase 10uM: diaphorase inhibitors and chemical oxidizers, confirmation, counter-screen for P. falciparum G6PD inhibitor project, biochemical, fluorescence intensity, 10 µM NADPH; shares compounds with PfGluPho inh; diaphorase-coupled resazurin reduction, NADPH 10 uM; inhibition, % at 20 µM; 820 compounds, 39% hits; AID 504862, 2011;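 active = average inhibition reaching 50% or more with the compound at 20 µM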;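 also: resorufin red fluorescence formed as diaphorase reduces resazurin using NADPH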
# Diaph ctr 30uM: diaphorase inhibitors and chemical oxidizers, confirmation, counter-screen for P. falciparum G6PD inhibitor project, biochemical, fluorescence intensity, 30 µM NADPH; shares compounds with PfGluPho inh; Diaphorase/resazurin coupled assay, resorufin fluorescence; inhibition, % at 20 µM; 820 compounds, 29% hits; AID 504863, 2011;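 active = inhibition averaging 50% or more, tested at 20 µM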
# A number is an active result; . = inactive; / = not tested or not shown. Rule as the data show it, unless noted: active = inhibition above about 50%; inactive = the rest.
SMILES,Diaph inh CS,Lmaj promast,DTT redox prof,G6PDH CS,PfGluPho inh,Diaph act CS,PfGluPho conf,others
CN(O)/C=c1/ccc2c(n1)C(=O)C=CC=2,69,.,.,58,68,.,58,Diaphorase 10uM=.;Diaph ctr 30uM=.
COc1cccc(N2CCN(C(=O)C3CCCN(c4ncnc5c4nc4n5CCCCC4)C3)CC2)c1 (stereo not given),/,/,/,/,.,/,/,
COc1ccc(C)cc1NC(=O)CN1CCN(c2ccccc2F)CC1,.,.,.,.,.,.,/,
Nc1[nH]n(-c2ccccc2)c(=O)c1N=Nc1ccc2ncsc2c1,/,/,/,/,67,/,.,
CCOc1ccc(NC(=O)CN2CC(c3ccccc3)CC2=O)cc1 (stereo not given),.,.,.,.,.,.,/,
COCCNC(=O)c1cc2c(-c3ccc(Cl)cc3)nn(C)c2s1,.,.,.,.,.,.,/,
CCCCCOc1ccc(C(=O)C(c2ccccc2)N2CCOCC2)cc1 (stereo not given),.,.,.,.,.,.,/,
COc1ccc(/C=C(\NC(=O)c2ccc(C)cc2)C(=O)NCCCn2ccnc2)cc1OC,/,/,/,/,.,/,/,
O=C(CC(=O)c1ccccc1)Nc1cccc([N+](=O)[O-])c1,/,/,/,/,.,/,/,
O=C(Sc1n[nH]c(=O)[nH]c1=O)c1ccccc1,/,/,/,/,110.8,/,92.6,Diaphorase 10uM=.;Diaph ctr 30uM=.
COCCNc1c(-c2ccc(OC)cc2)nc2ccc(Cl)cn12,.,76.2,.,.,64.8,.,.,
COc1ccc([N+](=O)[O-])cc1COc1cc(C)cc2oc(=O)cc(-c3ccccc3)c12,.,99,.,.,86,.,.,
COc1ccc(Nc2cc(C)c3c(O)cccc3n2)cc1,/,/,/,/,120,/,56,Diaphorase 10uM=.;Diaph ctr 30uM=.
CCCn1c(/C=C/c2ccccc2)nc2ccccc21,.,88,.,.,59,.,.,
O=C(C[n+]1ccc(C(=O)NCCCO)cc1)c1cccc(Br)c1,/,/,/,/,.,/,/,
COc1cc(O)c(NC(C)=O)c2nonc12,63,.,.,.,64,.,.,
CC1=NOC(=O)/C1=C\c1ccc(-c2cc(Cl)ccc2Cl)o1,.,99,.,.,80,.,.,
c1ccc(C2=Nn3c(nnc3-c3cc(-c4ccccc4)n[nH]3)SC2)cc1,.,63,.,.,60,.,.,
CCOc1ccc(-c2noc(-c3cccnc3)n2)cc1OCC,/,/,/,/,.,/,/,
Cc1nnsc1C(=O)N1CCCC(Nc2ccc(F)c(F)c2)C1 (stereo not given),/,/,/,/,.,/,/,
Cc1cc(O)c(C(C)C)cc1N=Cc1ccccc1[N+](=O)[O-],/,/,/,/,101,/,65,Diaphorase 10uM=.;Diaph ctr 30uM=.
Cc1ccc(OCCn2cc(/C=C/C(=O)O)c3ccccc32)cc1,/,/,/,/,.,/,/,
CCN(N=O)[C@@H](Cc1ccccc1)CN(N=O)[C@@H](Cc1ccccc1)CN(C)N=O,.,.,.,.,.,.,/,
CCOC(=O)C1=C(CSCC(=O)OC)NC(=O)NC1c1cc(C)ccc1C (stereo not given),.,.,.,.,.,.,/,
Cc1nnc(NC(=O)CSc2nnc(NC(=O)C(C)(C)C)s2)s1,.,.,.,.,.,.,/,
SMILES,Diaph inh CS,Lmaj promast,DTT redox prof,G6PDH CS,PfGluPho inh,Diaph act CS,PfGluPho conf,others
C(=N\NC1=Nc2cccc3cccc1c23)/c1ccccc1,.,.,.,.,66,.,.,
O=C(CNC(=O)c1cccs1)OCC(=O)c1ccc([N+](=O)[O-])cc1,.,.,.,.,68,.,49,Diaphorase 10uM=.;Diaph ctr 30uM=.
COc1ccccc1OCCNC(=O)c1cccc(S(=O)(=O)N2CC(C)OC(C)C2)c1 (stereo not given),/,/,/,/,.,/,/,
COC(=O)C(C)n1cnc2c(nnn2-c2cccc(OC)c2)c1=O (stereo not given),/,/,/,/,.,/,/,
CSc1ccc(S(=O)(=O)N2CCC(C(=O)N3CCc4ccccc4C3)CC2)cc1,/,/,/,/,.,/,/,
NS(=O)(=O)c1ccc(N/N=C/c2ccc(O)c(O)c2O)c([N+](=O)[O-])c1,/,/,/,/,87,/,70,Diaphorase 10uM=.;Diaph ctr 30uM=.
COCCN(CCOC)Cc1c(O)ccc2c1O/C(=C\c1ccc(C)o1)C2=O,/,/,/,/,63,/,.,
COc1ccc(Nc2nc(-c3ccccc3)c(C(=O)Nc3cccnc3)s2)cc1,.,.,.,.,65,.,.,
CCOC(=O)c1sc(N)c(C(=O)Nc2ccccc2OC)c1C,.,.,.,.,66,.,.,
CC(=O)Nc1ccc(NC(=O)c2ccc(COc3ccccc3Br)o2)cc1,/,/,/,/,.,/,/,
Cn1c(NN)nc2sc3c(c2c1=O)CC(C)(C)OC3,.,.,.,.,65,.,.,
CCOC(=O)c1[nH]cc(-c2ccccc2)c1N1CCOCC1,.,.,.,.,72.7,.,.,
Cc1cc(C(C)(C)C)cc(S(=O)(=O)Nc2ccc(O)c(C(=O)O)c2)c1C,.,.,.,.,.,.,/,
Cc1cccc(C)c1OCC(O)CN1CCN(C(=O)c2ccccc2)CC1 (stereo not given),/,/,/,/,.,/,/,
CCc1c(C)sc(NC(=O)Cn2nc(C)c([N+](=O)[O-])c2C)c1C(N)=O,.,.,.,.,69,.,.,
COC1=CC(=O)C=C(OC)C1(O)CC(C)=O,/,/,/,/,68,/,54,Diaphorase 10uM=.;Diaph ctr 30uM=.
CC(C)c1nnc(NC(=O)c2cc3ccccc3o2)s1,/,/,/,/,66,/,54,Diaphorase 10uM=.;Diaph ctr 30uM=.
Cc1ccc(-c2nc(CC(=O)Nc3cccc(S(=O)(=O)NC4=NCCC4)c3)cs2)cc1,/,/,/,/,.,/,/,
C=CCc1c(C)nc(C)nc1N/N=C/c1ccccc1O,.,99,.,.,68,.,.,
Cc1onc(-c2ccccc2)c1C(=O)N(Cc1ccco1)Cc1cccs1,.,.,.,.,83,.,.,
O=C(O)c1cc(O)c2c(c1)[C@H]([C@H]1c3cc(C(=O)O)cc(O)c3C(=O)c3c(O[C@@H]4O[C@H](CO)[C@@H](O)[C@H](O)[C@H]4O)cccc31)c1cccc(OC3O[C@H](CO)[C@@H](O)[C@H](O)[C@H]3O)c1C2=O (stereo not given in full),/,/,/,/,71,/,.,
COc1ccc(-c2cc(=O)[nH]c(=O)[nH]2)cc1,.,.,.,.,.,.,/,
CCOc1ccc(S(=O)(=O)N2CCCC(C(=O)Nc3cc(C)cc(C)c3)C2)cc1 (stereo not given),/,/,/,/,.,/,/,
O=C(Nc1ccc(N2CCN(C(=O)c3ccco3)CC2)c(Cl)c1)c1cc2ccccc2o1,.,96,.,.,90,.,43,Diaphorase 10uM=.;Diaph ctr 30uM=.
